Key:
MV4-11 [1] = experiment: Antitumor activity against human MV4-11 cells xenografted in SCID mouse assessed as tumor growth inhibition at 50 mg/kg, po qd measured 2 to 3 times weekly during treatment and once weekly post dose; assay type: functional; conditions: MV4-11, po, read-out: TGI
Method in brief: (§1)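 At ~100 mm3, mice were randomized to treatment or vehicle control. Tumors were measured by electronic calipers. Animals were checked daily for signs of toxicity and weighed 2–3 times weekly on treatment, then at least weekly afterwards.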

Mus musculus [2] = experiment: Toxicity in SCID mouse implanted with human MV-411 cells assessed as weight loss at 50 mg/kg, po qd measured 2 to 3 times weekly during treatment and weekly post dose; assay type: organism-based; conditions: in vivo; method in brief: as §1
Mus musculus [3] = experiment: Toxicity in SCID mouse implanted with human MV4-11 cells at 50 mg/kg, po qd measured 2 to 3 times weekly during treatment and once weekly post dose; assay type: organism-based; conditions: in vivo; method in brief: as §1
MOLM-13 = experiment: Growth inhibition of human MOLM13 cells after 4 days by WST-8 assay; assay type: functional, cell-based; conditions: MOLM-13, 96 h
Method in brief: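 MOLM-13 leukemia cells were seeded at 10,000 cells/well and exposed to serially diluted compound for 4 days. Signal was normalized to DMSO controls, and IC50 was fitted by nonlinear regression.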

MV4-11 [4] = experiment: Growth inhibition of human MV4-11 cells after 4 days by WST-8 assay; assay type: functional, cell-based; conditions: MV4-11, 96 h
[5] = biological target: T1, Bromodomain-containing protein 4 (Homo sapiens, UniProt O60885); experiment: Inhibition of FAM-labeled ZBA248 binding to recombinant human N-terminal His6-tagged BRD4 bromodomain 2 (333 to 460 residues) expressed in Rosetta2 DE3 cells after 30 mins by Flourescence polarization assay; assay type: biochemical
[6] = biological target: T1, Bromodomain-containing protein 4; experiment: Inhibition of FAM-labeled ZBA248 binding to recombinant human N-terminal His6-tagged BRD4 bromodomain 1 (44 to 168 residues) expressed in Rosetta2 DE3 cells after 30 mins by Flourescence polarization assay; assay type: biochemical
[7] = Half life in CD1 mouse liver microsomes at 1 uM by LC/MS method; assay type: ADME, microsome
[8] = Half life in Sprague-Dawley rat liver microsomes at 1 uM by LC/MS method; assay type: ADME, microsome
[9] = Half life in human liver microsomes at 1 uM by LC/MS method; assay type: ADME, microsome
[10] = Half life in Sprague-Dawley rat at 25 mg/kg, po by LC/MS method; assay type: ADME, organism-based; conditions: in vivo
Method in brief: (§2)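 Sprague Dawley rats were dosed iv at 5 mg/kg or orally at 25 mg/kg, with compound dissolved in 20% (v/v) PCP/70% (v/v) PBS vehicle. Blood was drawn by catheter at 0, 5, 15, 30 min and 1, 2, 4, 6, 8, 24 h and spun to plasma, which was stored at −80 °C. Plasma drug was quantified by a validated LC–MS/MS method, and parameters were derived noncompartmentally.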

[11] = Cmax in Sprague-Dawley rat at 25 mg/kg, po by LC/MS method; assay type: ADME, organism-based; design: dose 25 mg/kg, route oral; conditions: in vivo; method in brief: as §2
[12] = AUC (0 to t) in Sprague-Dawley rat at 25 mg/kg, po by LC/MS method; assay type: ADME, organism-based; conditions: in vivo; method in brief: as §2
[13] = Aqueous solubility of the compound in 5% DMSO/10% cremophor/85% saline; assay type: physicochemical; conditions: buffer
[14] = Drug level in SCID mouse at 25 mg/kg, po after 1 hr by LC-MS/MS analysis; assay type: ADME, organism-based; conditions: in vivo, read-out: Drug uptake
Method in brief: (§3)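 SCID mice received a single oral dose of 25 mg/kg in 20% (v/v) PCP/70% (v/v) PBS vehicle. Blood was collected and centrifuged to plasma, which was stored at −80 °C. Plasma drug concentration was measured by a validated LC–MS/MS method.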

[15] = Drug level in SCID mouse at 25 mg/kg, po after 3 hrs by LC-MS/MS analysis; assay type: ADME, organism-based; conditions: in vivo, read-out: Drug uptake; method in brief: as §3
[16] = Drug level in SCID mouse at 25 mg/kg, po after 6 hrs by LC-MS/MS analysis; assay type: ADME, organism-based; conditions: in vivo, read-out: Drug uptake; method in brief: as §3

Row | Structure (SMILES) | IC50 (MOLM-13) [nM] | IC50 (MV4-11 [4]) [nM] | IC50 [5] [nM] | Ki [5] [nM] | IC50 [6] [nM] | Ki [6] [nM] | also measured
1 | COc1cc2c(cc1-c1c(C)noc1C)ncc1[nH]c(=O)n([C@H](C)c3ccccn3)c12 | – | – | – | – | – | – | inhibition in vivo at 50 mg/kg (MV4-11 [1]): > 80%; Activity (Mus musculus [2]): Non-Toxic; Activity (Mus musculus [3]): Non-Toxic
2 | COc1cc2c(cc1-c1c(C)noc1C)[nH]c1ncnc(-c3c(C)n[nH]c3C)c12 | 233 | 99 | 63.5 | 20.2 | 51.7 | 19.7 | –
3 | COc1cc2c(cc1-c1c(C)noc1C)[nH]c1ncnc(-c3c(C)[nH]c4cnccc34)c12 | 127 | 13 | 25.9 | 9.1 | 10.8 | 4.2 | –
4 | COc1cc2c(cc1-c1c(C)noc1C)[nH]c1nc(C)nc(-c3cc(C)nc4ccccc34)c12 | 69 | 17 | 5.2 | 1.6 | 19.7 | 5.7 | t1/2 [7]: > 1 h; t1/2 [8]: > 1 h; t1/2 [9]: > 1 h
5 | COc1cc2c(cc1-c1c(C)noc1C)[nH]c1ncnc(-c3c(C)[nH]c4ccccc34)c12 | 65 | 6.6 | 1.1 | < 0.5 | 5 | 0.7 | half-life [10]: 1.7 h; Cmax [11]: 1400 ng/mL; AUC(0-t) [12]: 13400 ng·h/mL; t1/2 [7]: 0.067 h; t1/2 [8]: > 1 h; t1/2 [9]: 0.13 h; solubility [13]: Insoluble
6 | COc1cc2c(cc1-c1c(C)noc1C)[nH]c1ncnc(-n3ccnc3)c12 | 9270 | 1060 | 1140 | 335 | 1460 | 456 | –
7 | COc1cc2c(cc1-c1c(C)noc1C)[nH]c1nc(C)nc(-c3cc(C(F)(F)F)nc4ccccc34)c12 | 971 | 77 | 92.7 | 26.9 | 393 | 122 | –
8 | COc1cc2c(cc1-c1c(C)noc1C)[nH]c1ncnc(-c3c[nH]c4cnccc34)c12 | 489 | 190 | 22.7 | 7.1 | 11.6 | 7 | –
9 | COc1cc2c(cc1-c1c(C)noc1C)[nH]c1ncnc(-c3cnn4ccccc34)c12 | 139 | 13 | 26.5 | 6.5 | 48.7 | 28 | –
10 | COc1cc2c(cc1-c1c(C)noc1C)[nH]c1ncnc(-c3cn[nH]c3)c12 | – | – | 199 | 57 | 393 | 131 | –
11 | COc1cc2c(cc1-c1c(C)noc1C)[nH]c1ncnc(-c3c[nH]c4ccccc34)c12 | 205 | 57 | 5.5 | 1.1 | 20.3 | 4.9 | –
12 | COc1cc2c(cc1-c1c(C)noc1C)[nH]c1ncnc(-c3c(C4CC4)n[nH]c3C)c12 | 36 | 6 | 11.7 | 2.7 | 24.1 | 7 | concentration at 1 h [14]: 2200 ng/mL; concentration at 3 h [15]: 872 ng/mL; concentration at 6 h [16]: 72 ng/mL
13 | COc1cc2c(cc1-c1c(C)noc1C)[nH]c1ncnc(-c3ccoc3)c12 | > 10000 | 2860 | 180 | 56.4 | 155 | 44.3 | –
14 | COc1cc2c(cc1-c1c(C)noc1C)[nH]c1ncnc(N[C@H](C)c3ccccn3)c12 | – | – | 26.4 | 10.4 | 39.2 | 12 | –
15 | COc1cc2c(cc1-c1c(C)noc1C)[nH]c1ncnc(Cl)c12 | – | – | 1760 | 476 | 1130 | 387 | –
16 | COc1cc2c(cc1-c1c(C)noc1C)[nH]c1nc(C)nc(-c3c(C)[nH]c4ccccc34)c12 | 20 | 2 | 1.9 | < 0.5 | 6.1 | 0.8 | t1/2 [7]: > 1 h; t1/2 [8]: > 1 h; t1/2 [9]: 0.15 h

Row | Structure (SMILES) | IC50 (MOLM-13) [nM] | IC50 (MV4-11 [4]) [nM] | IC50 [5] [nM] | Ki [5] [nM] | IC50 [6] [nM] | Ki [6] [nM] | also measured
17 | COc1cc2c(cc1-c1c(C)noc1C)[nH]c1ncnc(-c3c(C)nn(C)c3C)c12 | 193 | 95 | 89.7 | 31.2 | 40.9 | 18.5 | –
18 | COc1cc2c(cc1-c1c(C)noc1C)[nH]c1nc(C)nc(-c3cccc4cnccc34)c12 | 656 | 295 | 436 | 146 | 451 | 139 | –
19 | COc1cc2c(cc1-c1c(C)noc1C)[nH]c1nc(C)nc(-c3cccc4ccncc34)c12 | 1140 | > 1000 | 167 | 52.3 | 316 | 78.6 | –
20 | COc1cc2c(cc1-c1c(C)noc1C)[nH]c1ncnc(-c3c(C)oc4ccccc34)c12 | 380 | 29 | 12.2 | 2.8 | 32.4 | 9.3 | –
21 | COc1cc2c(cc1-c1c(C)noc1C)[nH]c1ncnc(-n3nnc4ccccc43)c12 | > 10000 | > 10000 | > 1000 | > 1000 | > 1000 | > 1000 | –
22 | COc1cc2c(cc1-c1c(C)noc1C)[nH]c1ncnc(-c3cnoc3)c12 | – | – | 1880 | 641 | 2060 | 655 | –
23 | COc1cc2c(cc1-c1c(C)noc1C)[nH]c1ncnc(-c3cc[nH]c3)c12 | 612 | 253 | 108 | 30.6 | 165 | 51.9 | –
24 | COc1cc(-c2nc(C)nc3[nH]c4cc(-c5c(C)noc5C)c(OC)cc4c23)c2ccccc2n1 | 243 | 69 | 14.6 | 4.2 | 73.1 | 31.8 | –
25 | COc1cc2c(cc1-c1c(C)noc1C)[nH]c1ncnc(-n3cnc4ccccc43)c12 | 262 | 15 | 9.4 | 2.8 | 29.4 | 9.9 | –
26 | COc1cc2c(cc1-c1c(C)noc1C)[nH]c1nc(C)nc(-c3cccc4ncccc34)c12 | 76 | 28 | 15.5 | 3.1 | 30.9 | 10.1 | –
27 | COc1cc2c(cc1-c1c(C)noc1C)[nH]c1nc(C)nc(-c3cccc4cccnc34)c12 | – | 334 | 193 | 58.2 | 412 | 129 | –
28 | COc1cc2c(cc1-c1c(C)noc1C)[nH]c1nc(C)nc(-c3cncc4ccccc34)c12 | 124 | 47 | 12.7 | 3.8 | 35.6 | 9.5 | –
29 | COc1cc2c(cc1-c1c(C)noc1C)[nH]c1ncnc(-c3c(C)noc3C)c12 | 709 | 182 | 164 | 68.7 | 102 | 41.2 | –
30 | COc1cc2c(cc1-c1c(C)noc1C)[nH]c1ncnc(-c3nn(C)c4ccccc34)c12 | > 10000 | > 10000 | 74.9 | 22.5 | 147 | 85.1 | –
31 | COc1cc2c(cc1-c1c(C)noc1C)[nH]c1nc(C)nc(-c3cnc4ccccc4c3)c12 | 716 | 423 | 128 | 42.6 | 397 | 136 | –

Source: ChEMBL document CHEMBL4184143 (J Med Chem, 2017)
